Assay results taken from ChEMBL document CHEMBL1145781, “Synthesis and structure-activity relationships of 5-amino-6-fluoro-1-[(1R,2S)-2-fluorocyclopropan-1-yl]-8-methylquinolonecarboxylic acid antibacterials having fluorinated 7-[(3R)-3-(1-aminocyclopropan-1-yl)pyrrolidin-1-yl] substituents” (J Med Chem, 2003).
Values after ≈ are worked out from the molar mass of the structure shown.

Experiments:
[1] = test system: Streptococcus pneumoniae; experiment: Antibacterial activity was determined against Streptococcus pneumoniae J-24 strain after incubation at 37 degrees C for 18 h; format: functional
[2] = test system: Streptococcus pneumoniae; experiment: Antibacterial activity was determined against clinically isolated penicillin resistant Streptococcus pneumoniae (PRSP) strains (50 strains); format: functional
[3] = test system: Escherichia coli; experiment: Antibacterial activity was determined against Escherichia coli NIHJ strain after incubation at 37 degrees C for 18 h; format: functional
[4] = test system: Enterococcus faecalis; experiment: Antibacterial activity was determined against Enterococcus faecalis ATCC 19433 strain after incubation at 37 degrees C for 18 h; format: functional; conditions: ATCC 19433, 18 h
[5] = test system: Staphylococcus epidermidis; experiment: Antibacterial activity was determined against Staphylococcus epidermis 56500 strain after incubation at 37 degrees C for 18 h; format: functional
[6] = test system: Pseudomonas aeruginosa; experiment: Antibacterial activity was determined against Pseudomonas aeruginosa PAO1 strain after incubation at 37 degrees C for 18 h; format: functional
[7] = test system: Streptococcus pyogenes; experiment: Antibacterial activity was determined against Streptococcus pyogenes G-36 strain after incubation at 37 degrees C for 18 h; format: functional
[8] = test system: Enterococcus sp.; experiment: Antibacterial activity was determined against clinically isolated vancomycin-B resistant enterococci (VRE) strains (10 strains); format: functional
[9] = test system: Staphylococcus aureus; experiment: Antibacterial activity was determined against clinically isolated Levofloxacin-methicillin resistant Staphylococcus aureus (LVFX-r MRSA) strains (74 strains); format: functional
[10] = test system: Staphylococcus aureus; experiment: Antibacterial activity was determined against Staphylococcus aureus FDA 209-P strain after incubation at 37 degrees C for 18 h; format: functional
[11] = test system: Streptococcus mitis; experiment: Antibacterial activity was determined against Streptococcus mitis IID685 strain after incubation at 37 degrees C for 18 h; format: functional
[12] = test system: Klebsiella pneumoniae; experiment: Antibacterial activity was determined against Klebsiella pneumoniae type II strain after incubation at 37 degrees C for 18 h; format: functional
[13] = test system: Enterococcus sp.; experiment: Antibacterial activity was determined against clinically isolated vancomycin-A resistant enterococci (VRE) strains (33 strains); format: functional
[14] = Mortality was determined after 50 mg/kg dose administered intravenously to 5-week old male mice at a speed of 0.2 mL/min counted on day 7 for total 2 mice; format: ADME, organism-based; design: dose 50 mg/kg, route intravenous; conditions: mouse, in vivo, iv
In short: (§1)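 Male Slc:ddY mice, 5 weeks old. Compound dissolved in 0.1 N NaOH in saline at varied concentrations and given as a single IV injection at 0.2 mL/min, total volume 10 mL/kg body weight. Deaths counted on day 7 and reported as dead/tested.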

[15] = Mortality was determined after 150 mg/kg dose administered intravenously to 5-week old male mice at a speed of 0.2 mL/min counted on day 7 for total 2 mice; format: ADME, organism-based; design: dose 150 mg/kg, route intravenous; conditions: mouse, in vivo, iv; in short: as §1
[16] = Solubility was determined in water; format: physicochemical
[17] = Mortality was determined after 100 mg/kg dose administered intravenously to 5-week old male mice at a speed of 0.2 mL/min counted on day 7 for total 2 mice; format: ADME, organism-based; design: dose 100 mg/kg, route intravenous; conditions: mouse, in vivo, iv; in short: as §1
[18] = Mortality was determined after 50 mg/kg dose administered intravenously to 5-week old male mice at a speed of 0.2 mL/min counted on day 7 for total 5 mice; format: ADME, organism-based; design: dose 50 mg/kg, route intravenous; conditions: mouse, in vivo, iv; in short: as §1
[19] = Toxicity was determined as presence of micronucleated reticulocytes (MNRET) in blood at 24 and 48 hr after 50 mg/kg dose administered intravenously to 5-week old male mice.; conditions: mouse, in vivo, iv
[20] = Toxicity was determined as presence of micronucleated reticulocytes (MNRET) in blood at 24 and 48 hr after 100 mg/kg dose administered intravenously to 5-week old male mice; positive.; format: organism-based; design: dose 100 mg/kg, route intravenous; conditions: mouse, in vivo, iv
[21] = Mortality was determined after 100 mg/kg dose administered intravenously to 5-week old male mice at a speed of 0.2 mL/min counted on day 7 for total 5 mice; format: ADME, organism-based; design: dose 100 mg/kg, route intravenous; conditions: mouse, in vivo, iv; in short: as §1

Row | SMILES | MIC [1] [µg/mL] | MIC [3] [µg/mL] | MIC [4] [µg/mL] | MIC [5] [µg/mL] | MIC [6] [µg/mL] | MIC [7] [µg/mL] | MIC [10] [µg/mL] | MIC [11] [µg/mL] | MIC [12] [µg/mL] | Dead [15] | solubility [16] [µg/mL] | Dead [17] | Dead [18] | other results
1 | COc1c(N2CCNC(C)C2)c(F)cc2c(=O)c(C(=O)O)cn(C3CC3)c12 (centres undefined) [GATIFLOXACIN] | 0.2 (≈ 0.533 µM) | 0.006 (≈ 0.016 µM) | 0.39 (≈ 1.04 µM) | 0.2 (≈ 0.533 µM) | 0.39 (≈ 1.04 µM) | 0.39 (≈ 1.04 µM) | 0.05 (≈ 0.133 µM) | 0.2 (≈ 0.533 µM) | 0.05 (≈ 0.133 µM) |  |  |  |  | MIC50 [2]: 0.25 µg/mL (≈ 0.666 µM); MIC90 [2]: 0.25 µg/mL (≈ 0.666 µM); MIC50 [8]: 2 µg/mL (≈ 5.33 µM); MIC90 [8]: 16 µg/mL (≈ 42.6 µM); MIC50 [9]: 4 µg/mL (≈ 10.7 µM); MIC90 [9]: 32 µg/mL (≈ 85.2 µM); MIC50 [13]: 16 µg/mL (≈ 42.6 µM); MIC90 [13]: 32 µg/mL (≈ 85.2 µM)
2 | Cc1c(N2CC[C@@H](CN)C2)c(F)c(N)c2c(=O)c(C(=O)O)cn(C3C[C@@H]3F)c12 (single isomer, unassigned) | 0.013 (≈ 0.0331 µM) | 0.013 (≈ 0.0331 µM) | 0.025 (≈ 0.0637 µM) | 0.006 (≈ 0.0153 µM) | 0.1 (≈ 0.255 µM) | 0.013 (≈ 0.0331 µM) | ≤ 0.003 | 0.006 (≈ 0.0153 µM) | 0.1 (≈ 0.255 µM) | 2 | 404 (≈ 1030 µM) | 2 |  | Dead [14]: 2
3 | Cc1c(N2CC[C@@H]([C@H](C)N)C2)c(F)c(N)c2c(=O)c(C(=O)O)cn([C@@H]3C[C@@H]3F)c12 | ≤ 0.003 | ≤ 0.003 | 0.025 (≈ 0.0615 µM) | ≤ 0.003 | 0.05 (≈ 0.123 µM) | ≤ 0.003 | ≤ 0.003 | ≤ 0.003 | 0.025 (≈ 0.0615 µM) | 2 | 95 (≈ 234 µM) | 2 | 1 | Toxicity [19]: Toxic
4 | Cc1c(N2CC[C@@H](C3(N)CC3)C2)c(F)c(N)c2c(=O)c(C(=O)O)cn([C@@H]3C[C@@H]3F)c12 | ≤ 0.003 | ≤ 0.003 | 0.013 (≈ 0.0311 µM) | ≤ 0.003 | 0.1 (≈ 0.239 µM) | ≤ 0.003 | ≤ 0.003 | ≤ 0.003 | 0.025 (≈ 0.0597 µM) | 2 | 39 (≈ 93.2 µM) |  |  | Toxicity [20]: Toxic; Dead [21]: 0
5 | Cc1c(N2C[C@H](F)[C@@H](C3(N)CC3)C2)c(F)c(N)c2c(=O)c(C(=O)O)cn([C@@H]3C[C@@H]3F)c12 | ≤ 0.003 | ≤ 0.003 | 0.013 (≈ 0.0298 µM) | ≤ 0.003 | 0.2 (≈ 0.458 µM) | ≤ 0.003 | ≤ 0.003 | ≤ 0.003 | 0.013 (≈ 0.0298 µM) | 2 |  | 2 | 0 | 
